The record followed here is ChEMBL document CHEMBL1135400, “Alpha2-adrenoreceptors profile modulation and high antinociceptive activity of (S)-(-)-2-[1-(biphenyl-2-yloxy)ethyl]-4,5-dihydro-1H-imidazole” (J Med Chem, 2002).

Experiment [1] concerns the target T1, Adrenergic receptor alpha-2 (Rattus norvegicus, UniProt P22086+P19328+P22909).
T1 sequence (P22086 whole entry): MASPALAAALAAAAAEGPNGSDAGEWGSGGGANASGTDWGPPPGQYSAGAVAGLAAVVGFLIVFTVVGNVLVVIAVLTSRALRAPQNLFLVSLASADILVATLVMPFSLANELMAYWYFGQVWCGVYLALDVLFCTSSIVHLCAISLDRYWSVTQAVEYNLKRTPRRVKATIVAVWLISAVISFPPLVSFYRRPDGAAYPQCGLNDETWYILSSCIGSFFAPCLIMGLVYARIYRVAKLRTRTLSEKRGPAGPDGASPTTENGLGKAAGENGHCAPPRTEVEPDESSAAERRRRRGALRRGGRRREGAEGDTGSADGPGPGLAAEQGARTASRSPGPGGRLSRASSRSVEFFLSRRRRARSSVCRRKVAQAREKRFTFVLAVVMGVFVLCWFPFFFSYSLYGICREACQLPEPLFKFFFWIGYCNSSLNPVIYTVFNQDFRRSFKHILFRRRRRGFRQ
T1 sequence (P19328 whole entry): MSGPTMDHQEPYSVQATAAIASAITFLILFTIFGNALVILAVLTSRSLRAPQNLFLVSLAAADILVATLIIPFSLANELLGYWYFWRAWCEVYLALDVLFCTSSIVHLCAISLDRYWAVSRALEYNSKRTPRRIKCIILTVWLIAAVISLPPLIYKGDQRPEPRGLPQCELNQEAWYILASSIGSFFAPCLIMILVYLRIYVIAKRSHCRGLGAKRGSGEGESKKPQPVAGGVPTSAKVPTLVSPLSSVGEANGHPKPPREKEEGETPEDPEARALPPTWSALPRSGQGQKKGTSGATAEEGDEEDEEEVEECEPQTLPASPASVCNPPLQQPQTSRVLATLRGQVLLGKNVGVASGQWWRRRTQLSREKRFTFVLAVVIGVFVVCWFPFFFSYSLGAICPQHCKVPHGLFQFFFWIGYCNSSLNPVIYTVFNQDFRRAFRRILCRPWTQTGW
T1 sequence (P22909 whole entry): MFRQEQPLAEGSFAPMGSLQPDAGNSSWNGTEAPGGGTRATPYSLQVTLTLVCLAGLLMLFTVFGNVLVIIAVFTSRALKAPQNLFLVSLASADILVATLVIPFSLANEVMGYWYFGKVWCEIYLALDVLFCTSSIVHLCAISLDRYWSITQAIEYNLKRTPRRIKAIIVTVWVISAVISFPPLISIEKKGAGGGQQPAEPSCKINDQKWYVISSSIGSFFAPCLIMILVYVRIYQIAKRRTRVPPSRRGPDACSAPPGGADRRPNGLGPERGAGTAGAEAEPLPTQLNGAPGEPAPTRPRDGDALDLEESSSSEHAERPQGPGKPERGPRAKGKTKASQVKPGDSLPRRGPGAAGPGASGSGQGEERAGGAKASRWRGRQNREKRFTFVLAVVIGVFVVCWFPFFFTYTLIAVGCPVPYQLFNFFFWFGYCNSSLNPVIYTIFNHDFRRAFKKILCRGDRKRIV
The experiment is described as follows: Displacement of [3H]clonidine from Alpha-2 adrenergic receptor of rat cortex membrane. In short, it runs like this:
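Rat cerebral cortex membranes (200 µg protein) in 50 mM Tris-HCl pH 7.4, 5 nM [3H]clonidine, 10–12 competitor concentrations, 45 min at 25 °C; GF/B filtration, scintillation counting. Nonspecific binding with 10 µM phentolamine. Triplicate points; IC50 by nonlinear regression, Ki by Cheng–Prusoff, curves repeated at least three times, pKi ± SEM.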

In experiment [2] the target is T2, Adrenergic receptor alpha-2 (Rattus norvegicus) (UniProt P22086+P19328+P22909). Put plainly: pD2 is -log ED50 required to produce 50% inhibition of the twitch response in rat vas deferens (intrinsic activity in presence of clonidine) for Alpha-2 adrenergic receptor. In kind it is tissue-based. In short, it runs like this:
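Prostatic portion (12 mm) of male albino rat (125–150 g) vas deferens, 37 °C, O2/CO2 95%/5%, 1 g loading tension. Physiological salt solution had 0.54 mM MgCl2, prazosin ([…]), propranolol (1 µM) and cocaine (10 µM). Field stimulation was 0.1 Hz, 3 ms, 10–15 V, recorded isometrically.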

Experiment [3] concerns the target T2, Adrenergic receptor alpha-2 (Rattus norvegicus). Put plainly: Antilog of the difference between pD2 of Alpha-2 adrenergic receptor and pD2 of Alpha-1 adrenergic receptor.
Experiment [4] has as its target T3, Adrenergic receptor alpha-1 (Rattus norvegicus) (UniProt P15823+P23944+P43140). The experiment is described as follows: Inhibition of Alpha-1 adrenergic receptor twitch response in rat vas deferens in presence of cirazoline, pD2 is -log ED50. In kind it is tissue-based.
Experiment [5] in a line: Relative binding affinity for Alpha-2 adrenergic receptor and I2 imidazoline binding site (Antilog of the difference between pKi). In short, it runs like this: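 Ratio from two radioligand assays. α2: rat cortex membranes with 5 nM [3H]clonidine, nonspecific binding with 10 µM phentolamine. I2: rabbit kidney membranes with 5 nM [3H]idazoxan, adrenoreceptors masked by 10 µM norepinephrine, nonspecific binding with 10 µM cirazoline. Both assays 45 min at 25 °C, Ki by Cheng–Prusoff.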

Experiment [6] concerns the target Imidazoline I2 binding sites (Oryctolagus cuniculus). Put plainly: Displacement of [3H]idazoxan from imidazoline receptor I-2 binding sites in rabbit kidney membrane.
Experiment [7] deals with T2, Adrenergic receptor alpha-2 (Rattus norvegicus). Put plainly: pKb value using clonidine as agonist for Alpha-2 adrenergic receptor. In kind it is functional. In short, it runs like this: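 Prostatic rat vas deferens held under 0.1 Hz electrical stimulation, with prazosin, propranolol (1 µM) and cocaine (10 µM) present. Compounds lacking agonist activity were tested against clonidine. Dose ratios were taken at clonidine ED50 at one antagonist concentration, tested six times. Dissociation constant by the van Rossum method.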

Experiment [8] addresses T3, Adrenergic receptor alpha-1 (Rattus norvegicus). The experiment is described as follows: pKb value using (-)-norepinephrine as agonist for Alpha-1 adrenergic receptor.
For experiment [9], the target named is T2, Adrenergic receptor alpha-2 (Rattus norvegicus). The experiment is described as follows: pD2 is -log ED50 required to produce 50% inhibition of the twitch response in rat vas deferens (intrinsic activity in presence of cirazoline) for Alpha-2 adrenergic receptor. In kind it is tissue-based. The settings on record: in the assay text read “clonidine” for “cirazoline”. In short, it runs like this:
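Prostatic portion (12 mm) of male rat vas deferens (125–150 g) at 37 °C under 95% O2/5% CO2, 1 g load. Bath contains 0.54 mM MgCl2, prazosin, 1 µM propranolol and 10 µM cocaine.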

On to `c1ccc(-c2ccccc2NCC2=NCCN2)cc1`, for which the “Log Ki” value in experiment [1] is listed as -6.45; in [6], -6.09. For the same molecule, the pD2 in experiment [2] turned out to be 7.84; in experiment [4] it was 6.37. For the same molecule, the Ratio stood at 29.5 in experiment [3] and 2.3 in [5].

`CC(Oc1ccccc1Cc1ccccc1)C1=NCCN1` (centres undefined) gave a pKb in [7] of 6.87. Also, the “Log Ki” value is -6.8 in [1] and -5.12 in [6]. Besides, the pD2 in experiment [4] worked out at 5.99. The Ratio in experiment [5] came to 47.9.

In turn, `c1ccc(NCC2=NCCN2)cc1` [PHENAMAZOLINE] showed a negative-log Kb (pKb) in experiment [7] of 6.38. The “Log Ki” value in experiment [1] was -7.14; in [6], -7.48. In addition, the pD2 in experiment [4] is 4.89. In experiment [5], the Ratio amounted to 0.46.

In the case of `C[C@@H](Oc1ccccc1-c1ccccc1)C1=NCCN1`, the “Log Ki” value in experiment [1] is given as -7. Also, the pD2 in [2] turned out to be 7.4; in experiment [4], 6.23.

The molecule `CC(Oc1ccccc1)C1=NCCN1` (centres undefined) yielded a pKb in experiment [7] of 7.29. Further, the “Log Ki” value is listed as -7.01 in experiment [1] and -5.57 in [6]. Moreover, in experiment [4], the pD2 is 5.2. The Ratio in experiment [5] was 27.5.

Regarding `CC(Nc1ccccc1-c1ccccc1)C1=NCCN1` (centres undefined), the “Log Ki” value in experiment [1] was -7; in [6] it was -4.9. Moreover, the pD2 in [2] came to 8.36; in [4] it was 6.73. Also, the Ratio in [3] was 42.7; in [5], 126.

Regarding `CC(Oc1ccccc1-c1ccccc1)C1=NCCN1` (centres undefined) [BIPHENYLINE], the “Log Ki” value in [1] is given as -7.91. Also, the pD2 in [2] came to 8.52; in experiment [4] it was 7.2.

`c1ccc(OCC2=NCCN2)cc1` came in with a pKb in experiment [7] of 6.71. Also, the “Log Ki” value in experiment [1] is -7.28. Moreover, the pD2 in [4] came out at 5.26.

Take `c1ccc(-c2ccccc2OCC2=NCCN2)cc1`: the “Log Ki” value in experiment [1] is reported as -7.1. The results for the pD2 in experiment [2] and in [4] were 8.46 and 6.68, respectively.

With `c1ccc(Cc2ccccc2OCC2=NCCN2)cc1`, the pKb in [7] stood at 7.14. For the same molecule, the “Log Ki” value is listed as -6.52 in [1] and -6.7 in [6]. In addition, the pD2 in experiment [4] is 5.27. In addition, the Ratio in experiment [5] was 0.66.

Turning to `C[C@H](Oc1ccccc1-c1ccccc1)C1=NCCN1`, the “Log Ki” value in [1] is -7.5. Also, the pD2 in experiment [2] stood at 8.55; in experiment [4] it was 7.51.

`CC(Oc1ccc(-c2ccccc2)cc1)C1=NCCN1` (centres undefined): the results for the pKb in [7] and in experiment [8] were 5.81 and 5.92, respectively. For the same molecule, the figures for the “Log Ki” value in [1] and in experiment [6] were -7.5 and -6.74, respectively. Moreover, the Ratio in experiment [3] worked out at 0.78; in experiment [5], 5.8.

In the case of `CC(Oc1cccc(-c2ccccc2)c1)C1=NCCN1` (centres undefined), the “Log Ki” value in experiment [1] is on record as -6.92; in experiment [6], -6.57. Besides, the pD2 in [9] was 6.66; in experiment [4] it was 4.53. Also, the Ratio was 135 in experiment [3] and 2.2 in [5].
